Molecules are shown by their SMILES. In brackets after ≈: the same amount, converted by molar mass. Activity calls are given as the source filed them. The calls are words filed in the database; no cut-off is given here.

The IC50 is the concentration at which inhibition is half-maximal. For orientation: MIC90 means the lowest concentration that inhibits either 90% of growth or 90% of the strains tested, depending on the study.

The subject of assay [1] is Plasmodium falciparum. Nature of the assay: Reduced apicoplast DNA/nuclear DNA ratio in Plasmodium falciparum FCK2 at 25 uM after 72 hrs by competitive PCR. It is filed as functional, organism-based.
The subject of assay [2] is Plasmodium falciparum. Nature of the assay: Inhibition of Plasmodium falciparum FCK2 growth as [3H]hypoxanthine uptake after 96 hrs. Type of assay: functional, organism-based. An outline of the steps: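 Ring-synchronized FCK2 at 2 to 3% hematocrit, 1 to 2% initial parasitemia, exposed to a range of inhibitor concentrations for the first 48 h only, in duplicate. [3H]hypoxanthine then added for a further 48 h, followed by harvest and scintillation counting. IC50/MIC90 from nonlinear fit of parasitemia relative to untreated (100%) against log concentration.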

The subject of assay [3] is Plasmodium falciparum. Kind of assay: Inhibition of Plasmodium falciparum FCK2 growth as [3H]hypoxanthine uptake after 48 hrs. Type of assay: functional, organism-based. An outline of the steps:
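Ring-synchronized FCK2 in human O+ erythrocytes, 2 to 3% hematocrit, 1 to 2% initial parasitemia. Cultured 48 h with [3H]hypoxanthine and a range of inhibitor concentrations, inhibitor refreshed in new medium every 24 h, in duplicate. Cells harvested onto glass fibre filters for scintillation counting. IC50/MIC90 from nonlinear fit of parasitemia relative to untreated (100%) against log concentration.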

Assay [4] concerns Plasmodium falciparum. Kind of assay: Reduction in Plasmodium falciparum FCK2 in human blood cell culture after 96 hrs. On the set-up: scale not given: the % may be the effect or the level left. Type of assay: functional. Put shortly: (§1)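 Ring-stage synchronized FCK2 (2–3% hematocrit, 1–2% parasitemia) was treated with an inhibitor dilution series for the first 48 h only, in duplicate. [3H]hypoxanthine was then added for a further 48 h (96 h total) before filter harvest and scintillation counting. Percent parasitemia was set relative to untreated controls, and IC50/MIC90 were fitted by nonlinear regression against log concentration.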

For assay [5], the system named is Plasmodium falciparum. Nature of the assay: Reduction in Plasmodium falciparum FCK2 in human erythrocyte culture after 48 hrs. Type of assay: functional, organism-based. Put shortly: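 FCK2 synchronized with sorbitol, at ring stage, in O+ erythrocytes (2–3% hematocrit, 1–2% parasitemia). Cells were exposed to an inhibitor dilution series with [3H]hypoxanthine for 48 h, with fresh inhibitor every 24 h, in duplicate. Harvested onto glass-fiber filters for scintillation counting. Parasitemia was taken relative to untreated (100%), and IC50/MIC90 were fitted by nonlinear regression against log concentration.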

For assay [6], the system named is Plasmodium falciparum. Nature of the assay: Decrease in Plasmodium falciparum FCK2 in erythrocytes at 50 uM after 84 hrs. Type of assay: functional, organism-based. Put shortly: (§2)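 Ring-stage synchronized FCK2 in human O+ erythrocytes at 10% hematocrit and 3% starting parasitemia, with medium changed every 24 h. Inhibitor was present either throughout (96 h) or for the first 48 h only, in triplicate. Giemsa thin smears were read every 12 h, counting at least 10 fields of about 200 cells. Parasitemia is infected RBC over total RBC; parasites lacking an intact membrane or stained cytoplasm were scored dead.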

Assay [7] concerns Plasmodium falciparum. Kind of assay: Reduced apicoplast DNA/nuclear DNA ratio in Plasmodium falciparum FCK2 at 100 nM after 72 hrs by competitive PCR. Type of assay: functional, organism-based.
In assay [8] the test system is Plasmodium falciparum. Nature of the assay: Reduced apicoplast DNA/nuclear DNA ratio in Plasmodium falciparum FCK2 at 10 uM after 72 hrs by competitive PCR. Type of assay: functional.
The test system of assay [9] is Plasmodium falciparum. Nature of the assay: Inhibition of fatty acid biosynthesis in Plasmodium falciparum FCK2 as [1,2-14C]acetate uptake during first asexual cycle at 10 uM after 24 hrs. It is filed as functional, organism-based.
Assay [10] deals with Plasmodium falciparum. Kind of assay: Reduced apicoplast genome copy number in Plasmodium falciparum FCK2 after 96 hrs. Type of assay: functional.
Assay [11] concerns Plasmodium falciparum. Kind of assay: Reduced apicoplast genome copy number in Plasmodium falciparum FCK2 after 48 hrs. Type of assay: functional.
Assay [12] deals with Plasmodium falciparum. Kind of assay: Decrease in Plasmodium falciparum FCK2 in erythrocytes at 5 uM after 84 hrs. Type of assay: functional, organism-based. Put shortly:
as §2

For assay [13], the system named is Plasmodium falciparum. Kind of assay: Reduced apicoplast DNA/nuclear DNA ratio in Plasmodium falciparum FCK2 at 500 uM after 72 hrs by competitive PCR. Type of assay: functional, organism-based.
Assay [14] deals with Plasmodium falciparum. Kind of assay: Inhibition of Plasmodium falciparum FCK2 second cycle growth in erythrocytes at 48 hrs. Type of assay: functional, organism-based. An outline of the steps: as §1
In assay [15] the test system is Plasmodium falciparum. Kind of assay: Reduced apicoplast DNA/nuclear DNA ratio in Plasmodium falciparum FCK2 at 1 mM after 72 hrs by competitive PCR. It is filed as functional, organism-based. Put shortly: (§3)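 FCK2 cultures were treated for 72 h, then saponin-lysed, and genomic DNA was kit-purified. Competitive PCR for eftu (apicoplast) and fabI (nuclear) used deletion-mutant plasmid standards diluted in calf thymus DNA, run for 25 cycles at 95/50/72°C. Products were quantified by ethidium-stained gel densitometry, and copy number was taken at equal band intensity. Groups were compared by two-tailed Student t test.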

Assay [16] has as its system Plasmodium falciparum. Nature of the assay: Reduced apicoplast DNA/nuclear DNA ratio in Plasmodium falciparum FCK2 at 100 uM after 72 hrs by competitive PCR. Type of assay: functional. An outline of the steps:
as §3

Assay [17] concerns Plasmodium falciparum. Kind of assay: Inhibition of fatty acid biosynthesis in Plasmodium falciparum FCK2 as decreased [1,2-14C]acetate uptake at 10 uM after 2 hrs. Type of assay: functional, organism-based.

For the molecule `Oc1ccc(Cl)cc1Oc1ccc(Cl)c2cccnc12`, the outcome in [1] was inactive.
Take `O=C(O)c1cc(Oc2ccc(C(F)(F)F)cc2Cl)ccc1[N+](=O)[O-]` [ACIFLUORFEN]: the half-inhibitory concentration (IC50) in [2] came to 457 µM; in [3] it was 525 µM. Further, the MIC90 in assay [2] stood at 692 µM (≈ 250 µg/mL); in [3] it was 871 µM (≈ 315 µg/mL).
`C/C=C/C/C=C/CCC(=O)[C@H]1O[C@H]1C(N)=O` [CERULENIN]: in assay [2], 16.9 µM corresponded to half-maximal inhibition (IC50) and the MIC90 was found to be 52.3 µM (≈ 11.7 µg/mL). Also, in [3], it took 15.1 µM to reach half-maximal inhibition (IC50) and the MIC90 stood at 64.9 µM (≈ 14.5 µg/mL).
Consider `O=C(N[C@H](CO)[C@H](O)c1ccc([N+](=O)[O-])cc1)C(Cl)Cl` [CHLORAMPHENICOL], for which the half-inhibitory concentration (IC50) in assay [2] stood at 11.2 µM; in [3], 417 µM. The MIC90 in [2] was found to be 190 µM (≈ 61.6 µg/mL); in [3], 1020 µM (≈ 331 µg/mL). This molecule displayed an Activity in assay [4] of 10%. Further, the outcome in [5] and in assay [6] was inactive.
For `CCN(CC)CCCC(C)Nc1ccnc2cc(Cl)ccc12` (stereo unspecified) [CHLOROQUINE], the MIC90 in assay [2] and in assay [3] was 0.011 µM (≈ 0.00352 µg/mL) in each case. The outcome in [7] was inactive.
Take `CCC[C@@H]1C[C@@H](C(=O)N[C@@H]([C@H]2O[C@H](SC)[C@H](O)[C@@H](O)[C@H]2O)[C@H](C)Cl)N(C)C1` [CLINDAMYCIN]: the IC50 in [2] is 0.0013 µM; in assay [3], 288 µM. For the same molecule, the MIC90 amounted to 6 µM (≈ 2.55 µg/mL) in assay [2] and 537 µM (≈ 228 µg/mL) in [3]. The Activity in [8] was 0.4; in assay [10], 0.42; in assay [11], 0.65; in [4], 10%. Besides, the outcome in assay [9], in assay [5] and in assay [12] was inactive.
In assay [2], `C[C@@H]1C[C@@H]([C@H](O)CC2CC(=O)NC(=O)C2)C(=O)[C@@H](C)C1` [CYCLOHEXIMIDE] showed an IC50 of 0.1 µM and an MIC90 of 0.48 µM (≈ 0.135 µg/mL). In [3], this molecule returned a half-inhibitory concentration (IC50) of 0.15 µM and an MIC90 of 0.73 µM (≈ 0.205 µg/mL). In addition, the outcome in assay [7] was inactive.
Regarding `CC(Oc1ccc(Oc2ccc(C(F)(F)F)cn2)cc1)C(=O)O` (stereo unspecified) [FLUAZIFOP], the IC50 turned out to be 1480 µM in assay [2] and 1550 µM in assay [3]. The MIC90 is 5750 µM (≈ 1880 µg/mL) in assay [2] and 6920 µM (≈ 2260 µg/mL) in assay [3].
Turning to `CC(Oc1ccc(Oc2ncc(C(F)(F)F)cc2Cl)cc1)C(=O)O` (stereo unspecified) [HALOXYFOP], the IC50 is 97.7 µM in assay [2] and 107 µM in assay [3]. Also, the MIC90 in assay [2] and in assay [3] was 346 µM (≈ 125 µg/mL) each time. For the same molecule, the result in assay [13] was inactive.
For the molecule `CC(Oc1ccc(Oc2cnc3cc(Cl)ccc3n2)cc1)C(=O)O` (stereo unspecified) [QUIZALOFOP], the concentration for half-maximal inhibition (IC50) was 676 µM in assay [2] and 575 µM in assay [3]. The figures for the MIC90 in [2] and in [3] were 1950 µM (≈ 672 µg/mL) and 3090 µM (≈ 1070 µg/mL), respectively.
With `C[C@@H]1C[C@H]2O[C@@H]2/C=C\C=C\C(=O)Cc2c(Cl)c(O)cc(O)c2C(=O)O1` [RADICICOL], in assay [2], the IC50 stood at 5.6 µM and the MIC90 was found to be 60.2 µM (≈ 22 µg/mL). In assay [3], this molecule displayed an IC50 of 7.2 µM and an MIC90 of 46.8 µM (≈ 17.1 µg/mL).
For `CO[C@H]1/C=C/O[C@@]2(C)Oc3c(C)c(O)c4c(O)c(c(/C=N/N5CCN(C)CC5)c(O)c4c3C2=O)NC(=O)/C(C)=C\C=C\[C@H](C)[C@H](O)[C@@H](C)[C@@H](O)[C@@H](C)[C@H](OC(C)=O)[C@@H]1C` [RIFAMPIN], the IC50 was 0.19 µM in [2] and 4.2 µM in assay [3]. For the same molecule, the MIC90 in assay [2] turned out to be 2 µM (≈ 1.65 µg/mL); in [3], 110 µM (≈ 90.2 µg/mL). In addition, the result in [14] and in [12] was Active. For the same molecule, the Activity in [4] is on record as 10%. In assay [5], the outcome was inactive.
In the case of `CC(=O)CC(=O)CCC(=O)O` [SUCCINYLACETONE], in assay [2], the half-inhibitory concentration (IC50) amounted to 17400 µM and the MIC90 came to 51300 µM (≈ 8110 µg/mL). Also, the result in assay [15] was inactive. In assay [3], this molecule had an IC50 of 17800 µM and an MIC90 of 58900 µM (≈ 9310 µg/mL).
Take `CN(C)[C@@H]1C(O)=C(C(N)=O)C(=O)[C@@]2(O)C(O)=C3C(=O)c4c(O)cccc4[C@@](C)(O)[C@H]3C[C@@H]12` [TETRACYCLINE]: the values for the IC50 in assay [2] and in assay [3] were 2.19 µM and 135 µM, respectively. In addition, the MIC90 stood at 26.9 µM (≈ 12 µg/mL) in assay [2] and 562 µM (≈ 250 µg/mL) in assay [3]. The result in [14] and in [6] was Active. The Activity in [16] was 0.1; in [4], 10%. Besides, in assay [5], the outcome was inactive.
As to `Oc1cc(Cl)ccc1Oc1ccc(Cl)cc1Cl` [TRICLOSAN], the concentration for half-maximal inhibition (IC50) in [2] is 1.2 µM; in assay [3], 1.1 µM. The figures for the MIC90 in [2] and in assay [3] were 10.2 µM (≈ 2.95 µg/mL) and 15.8 µM (≈ 4.57 µg/mL), respectively. Moreover, the outcome in assay [10] and in assay [11] was inactive. Moreover, in assay [17], the outcome was Active.

These data come from ChEMBL document CHEMBL1142150, “Inhibitors of nonhousekeeping functions of the apicoplast defy delayed death in Plasmodium falciparum” (Antimicrob Agents Chemother, 2007).
